{"source": "ChEMBL document CHEMBL4831507", "about": "“Development of FABP4/5 inhibitors with potential therapeutic effect on type 2 Diabetes Mellitus” (Eur J Med Chem, 2021)", "key": {"THP-1 [1]": {"system": "THP-1", "experiment": "Antiinflammatory activity against LPS-induced human THP-1 cells assessed as inhibition of MCP-1 gene expression at 25 uM incubated for 18 hrs followed by LPS-stimulation and measured after 6 hrs by qRT-PCR analysis", "format": "functional, cell-based", "settings": "time 24.0 hrs", "method_in_brief": "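THP-1 cells (1 per 48-well, 3*10⁵) differentiated with 100 nM PMA for 24 h, then washed with PBS. Compound at […] or 0.1% DMSO for 18 h, then 100 ng/ml LPS for 6 h. RNA extracted with TRIzol. MCP-1 mRNA by RT-qPCR, 2^-ΔΔCT method.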"}, "Mus musculus [2]": {"system": "Mus musculus", "experiment": "Improvement in lipid homeostasis in C57BL/KsJ-db/db mouse assessed as effect on triglyceride level in serum at 50 mg/kg, po administered for 8 weeks", "format": "functional, organism-based", "method_in_brief": "(§1)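 Male db/db mice, 6 weeks old, 10 per group, dosed 50 mg/kg by gavage daily for 8 weeks; vehicle 0.5% CMC-Na. Lean littermates received vehicle. Body weight recorded twice weekly; 6-h fasting tail glucose by glucometer weekly. OGTT on day 45: overnight fast, glucose 0.5 g/kg by gavage. ITT on day 51: 6-h fast, insulin 0.85 IU/kg ip. Glucose AUC calculated. Final serum taken after 6-h fast; HDL-C, LDL-C, TG, TCH and FABP4 measured by kits. Liver Akt and p-Akt(Ser473) by western blot.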"}, "THP-1 [3]": {"system": "THP-1", "experiment": "Cytotoxicity against human THP-1 cells assessed as reduction in cell viability at 50 uM incubated for 24 hrs by CCK8 assay", "format": "cell-based", "settings": "thp-1, 24 h"}, "Mus musculus [4]": {"system": "Mus musculus", "experiment": "Antidiabetic activity in C57BL/KsJ-db/db mouse assessed as improvement in glucose metabolism at 50 mg/kg, po administered for 45 days by oral glucose tolerance test", "format": "functional, organism-based", "settings": "time 45.0 day", "method_in_brief": "as §1"}, "[5]": {"experiment": "Metabolic stability in mouse liver microsomes assessed as half life at 0.1 uM preincubated for 10 mins followed by NADPH addition and measured for 60 mins by LC-MS/MS analysis", "format": "ADME, Microsome", "settings": "time 70 min", "method_in_brief": "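Mouse liver microsomes 0.33 mg/mL in 0.1 M Tris pH 7.4 with 5 mM MgCl₂, 0.01% DMSO and 0.005% BSA. Compound final […]. Preincubated 10 min at 37 °C; reaction started with 1 mM NADPH. Samples at 0, 7, 17, 30 and 60 min quenched with cold methanol, then analysed by LC-MS/MS.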"}, "Mus musculus [6]": {"system": "Mus musculus", "experiment": "Antidiabetic activity in C57BL/KsJ-db/db mouse assessed as reduction in fasting blood glucose level at 50 mg/kg, po administered for 7 weeks", "format": "functional", "settings": "1176 h", "method_in_brief": "as §1"}, "Homo sapiens [7]": {"organism": "Homo sapiens", "experiment": "Selectivity ratio of IC50 for FABP3 (unknown origin) to IC50 for FABP4 (unknown origin)", "method_in_brief": "(§2)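 1,8-ANS displacement using purified recombinant FABP3, FABP4 or FABP5. Compound incubated with protein and 1,8-ANS in phosphate buffer for 3 min at room temperature. Fluorescence read at ex 370/em 470 nm. IC50 by nonlinear regression, mean ± SD of three independent experiments.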"}, "3T3-L1 [8]": {"system": "3T3-L1", "experiment": "Anti-lipolytic activity in mouse 3T3-L1 cells assessed as inhibition of forskolin-stimulated glycerol release at 80 uM preincubated for 24 hrs followed by forskolin stimulation for 1 hr", "format": "functional, cell-based", "settings": "time 25.0 hrs"}, "Homo sapiens [9]": {"organism": "Homo sapiens", "experiment": "Selectivity ratio of IC50 for FABP3 (unknown origin) to IC50 for FABP5 (unknown origin)", "method_in_brief": "as §2"}, "[10]": {"molecular_target": "T1, Fatty acid-binding protein, adipocyte (Homo sapiens, UniProt P15090)", "experiment": "Binding affinity to FABP4 (unknown origin) by microscale thermophoresis analysis"}, "[11]": {"molecular_target": "Fatty acid-binding protein, heart (Homo sapiens, UniProt P05413)", "sequence (P05413 whole entry)": "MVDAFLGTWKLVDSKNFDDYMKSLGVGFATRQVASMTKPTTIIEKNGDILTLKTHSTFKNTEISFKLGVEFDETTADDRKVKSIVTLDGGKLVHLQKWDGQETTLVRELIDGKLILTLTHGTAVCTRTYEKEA", "experiment": "Displacement of 1,8-ANS from FABP3 (unknown origin) incubated for 3 mins by fluorescence based analysis", "method_in_brief": "as §2"}, "[12]": {"experiment": "Half life in ICR mouse at 1 mg/kg, iv measured for 24 hrs by LC-MS/MS analysis", "format": "ADME, organism-based", "settings": "in vivo", "method_in_brief": "(§3)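 Male ICR mice, 20-25 g, three per group. Oral dose 3 mg/kg in PBS with 5% DMSO and 0.5% HPMC; iv dose 1 mg/kg in DMSO/EtOH/PEG300/NaCl (5/5/40/50). Blood sampled at 0.25, 0.5, 1, 2, 4, 8 and 24 h. Plasma drug measured by LC-MS/MS. Mean ± SEM, n = 3.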"}, "Mus musculus [13]": {"system": "Mus musculus", "experiment": "Reduction in FABP4 level in serum of C57BL/KsJ-db/db mouse at 50 mg/kg, po administered for 8 weeks", "format": "functional, organism-based", "method_in_brief": "as §1"}, "Mus musculus [14]": {"system": "Mus musculus", "experiment": "In vivo activation of […] signaling in C57BL/KsJ-db/db mouse assessed as increase in Akt phosphorylation at Ser473 in liver at 50 mg/kg, po administered for 8 weeks by western blot analysis", "format": "functional, organism-based", "method_in_brief": "as §1"}, "[15]": {"molecular_target": "T2, Fatty acid-binding protein 5 (Homo sapiens, UniProt Q01469)", "T2 sequence (Q01469 whole entry)": "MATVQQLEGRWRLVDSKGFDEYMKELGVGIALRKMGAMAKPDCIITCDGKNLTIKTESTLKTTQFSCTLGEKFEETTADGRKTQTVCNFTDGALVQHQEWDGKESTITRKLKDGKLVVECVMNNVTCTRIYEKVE", "experiment": "Binding affinity to FABP5 (unknown origin) by microscale thermophoresis analysis"}, "[16]": {"molecular_target": "T2, Fatty acid-binding protein 5", "experiment": "Displacement of 1,8-ANS from FABP5 (unknown origin) incubated for 3 mins by fluorescence based analysis"}, "Mus musculus [17]": {"system": "Mus musculus", "experiment": "Improvement in lipid homeostasis in C57BL/KsJ-db/db mouse assessed as increase in high density cholesterol level in serum at 50 mg/kg, po administered for 8 weeks", "format": "functional, organism-based", "method_in_brief": "as §1"}, "[18]": {"experiment": "Cmax in ICR mouse at 3 mg/kg, po and 1 mg/kg, iv measured for 24 hrs by LC-MS/MS analysis", "format": "ADME, organism-based", "set-up": "time 24 hrs, dose 3 mg/kg", "settings": "in vivo", "method_in_brief": "as §3"}, "[19]": {"experiment": "Half life in ICR mouse at 3 mg/kg, po measured for 24 hrs by LC-MS/MS analysis", "format": "ADME, organism-based", "settings": "in vivo", "method_in_brief": "as §3"}, "3T3-L1 [20]": {"system": "3T3-L1", "experiment": "Inhibition of FABP4 secretion in mouse 3T3-L1 cells assessed as reduction in FABP4 level in conditioned medium at 50 uM incubated for 24 hrs by immunoblotting analysis", "format": "functional, cell-based", "method_in_brief": "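Mature 3T3-L1 adipocytes starved for 6 h in DMEM with 0.5% BSA, then treated with compound at […] for 24 h. Conditioned medium ultrafiltered; lysate and medium protein measured by BCA. FABP4 immunoblotted with GAPDH, ECL detection, densitometry. Three independent experiments.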"}, "[21]": {"experiment": "AUC in ICR mouse at 1 mg/kg, iv measured for 24 hrs by LC-MS/MS analysis", "format": "ADME, organism-based", "set-up": "dose 1 mg/kg, time 24 hrs", "settings": "in vivo", "method_in_brief": "as §3"}, "[22]": {"experiment": "AUC in ICR mouse at 3 mg/kg, po measured for 24 hrs by LC-MS/MS analysis", "format": "ADME, organism-based", "set-up": "dose 3 mg/kg, time 24 hrs", "settings": "in vivo", "method_in_brief": "as §3"}, "[23]": {"molecular_target": "T1, Fatty acid-binding protein, adipocyte", "experiment": "Displacement of 1,8-ANS from FABP4 (unknown origin) incubated for 3 mins by fluorescence based analysis", "method_in_brief": "as §2"}, "Mus musculus [24]": {"system": "Mus musculus", "experiment": "Antidiabetic activity in C57BL/KsJ-db/db mouse assessed as improvement in insulin resistance at 50 mg/kg, po administered for 51 days by insulin tolerance test", "format": "functional, organism-based", "settings": "time 51.0 day", "method_in_brief": "as §1"}, "[25]": {"experiment": "Oral bioavailability in ICR mouse at 3 mg/kg measured for 24 hrs by LC-MS/MS analysis", "format": "ADME, organism-based", "settings": "in vivo", "method_in_brief": "as §3"}, "Mus musculus [26]": {"system": "Mus musculus", "experiment": "Improvement in lipid homeostasis in C57BL/KsJ-db/db mouse assessed as effect on total cholesterol level in serum at 50 mg/kg, po administered for 8 weeks", "format": "functional, organism-based", "method_in_brief": "as §1"}, "[27]": {"experiment": "Toxicity in C57BL/KsJ-db/db mouse assessed as effect on body weight at 50 mg/kg, po administered for 8 weeks", "format": "organism-based", "settings": "in vivo, 1344 h", "method_in_brief": "as §1"}, "[28]": {"experiment": "Clearance in ICR mouse at 3 mg/kg, po and 1 mg/kg, iv measured for 24 hrs by LC-MS/MS analysis", "format": "ADME, organism-based", "settings": "in vivo", "method_in_brief": "as §3"}, "[29]": {"molecular_target": "T1, Fatty acid-binding protein, adipocyte", "experiment": "Displacement of 1,8-ANS from FABP4 (unknown origin) at 25 uM incubated for 3 mins by fluorescence based analysis relative to control", "method_in_brief": "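Single-concentration percent inhibition in the 1,8-ANS displacement assay with FABP4. Compound incubated with protein and probe in phosphate buffer for 3 min at room temperature; fluorescence read at ex 370/em 470 nm.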"}, "3T3-L1 [30]": {"system": "3T3-L1", "experiment": "Cytotoxicity against mouse 3T3-L1 cells assessed as reduction in cell viability at 100 uM incubated for 24 hrs by CCK8 assay", "format": "cell-based", "settings": "3t3-l1, 24 h"}}, "note": "Calls of active or inactive are those of the source. No cut-off for these calls is given here.", "data": [{"smiles": "COc1c(-c2ccc(F)cc2C)cc(S(=O)(=O)Nc2ccc(F)c(CC(=O)O)c2)c2ccccc12", "values": [{"measurement": "Activity", "setting": "THP-1 [1]", "result": "Active"}, {"measurement": "Activity", "setting": "Mus musculus [2]", "result": "inactive"}, {"measurement": "Activity", "setting": "THP-1 [3]", "result": "Non-Toxic"}, {"measurement": "Activity", "setting": "Mus musculus [4]", "result": "Active"}, {"measurement": "half-life at 0.1 µM", "setting": "[5]", "result": 1.47, "unit": "h"}, {"measurement": "inhibition in vivo at 50 mg/kg", "setting": "Mus musculus [6]", "result": 28.1, "unit": "%"}, {"measurement": "Ratio IC50", "setting": "Homo sapiens [7]", "result": 22.3}, {"measurement": "Activity", "setting": "3T3-L1 [8]", "result": "Active"}, {"measurement": "Ratio IC50", "setting": "Homo sapiens [9]", "result": 14.7}, {"measurement": "Kd", "setting": "[10]", "result": 3.14, "unit": "µM"}, {"measurement": "IC50", "setting": "[11]", "result": 84.4, "unit": "µM"}, {"measurement": "half-life", "setting": "[12]", "result": 1.78, "unit": "h"}, {"measurement": "inhibition", "setting": "Mus musculus [13]", "result": "Active"}, {"measurement": "Activity", "setting": "Mus musculus [14]", "result": "Active"}, {"measurement": "Kd", "setting": "[15]", "result": 14.1, "unit": "µM"}, {"measurement": "IC50", "setting": "[16]", "result": 5.72, "unit": "µM"}, {"measurement": "Activity", "setting": "Mus musculus [17]", "result": "Active"}, {"measurement": "Cmax", "setting": "[18]", "result": 478, "unit": "ng/mL"}, {"measurement": "half-life", "setting": "[19]", "result": 6.04, "unit": "h"}, {"measurement": "inhibition", "setting": "3T3-L1 [20]", "result": "Active"}, {"measurement": "AUC at 24 h", "setting": "[21]", "result": 1940, "unit": "ng·h/mL"}, {"measurement": "AUC at 24 h", "setting": "[22]", "result": 1740, "unit": "ng·h/mL"}, {"measurement": "IC50", "setting": "[23]", "result": 3.78, "unit": "µM"}, {"measurement": "Activity", "setting": "Mus musculus [24]", "result": "Active"}, {"measurement": "bioavailability", "setting": "[25]", "result": 29.9, "unit": "%"}, {"measurement": "Activity", "setting": "Mus musculus [26]", "result": "inactive"}, {"measurement": "Activity", "setting": "[27]", "result": "Non-Toxic"}, {"measurement": "clearance", "setting": "[28]", "result": 8.56, "unit": "mL/min/kg"}, {"measurement": "inhibition", "setting": "[29]", "result": 94, "unit": "%"}, {"measurement": "Activity", "setting": "3T3-L1 [30]", "result": "Non-Toxic"}]}]}
